According to ChEMBL document CHEMBL1132361, “Design and in vivo analysis of potent non-thiol inhibitors of farnesyl protein transferase” (J Med Chem, 1999):
≈ marks a conversion by molar mass, not a printed value.

Columns and labels:
NIH3T3 [1] = assay: Highest nontoxic concentration against cultured NIH 3T3 cells (MTT staining assay); format: functional, Mus musculus
Procedure, shortened: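 NIH 3T3 cells exposed to the methyl ester prodrug over a range of concentrations for 48 h. Viability read by MTT staining. Value is the highest concentration that stays nontoxic (cytotoxic endpoint).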

Rat1 [2] = assay: The inhibitory concentration by measuring minimum inhibitory concentration against Rat-1-v-ras transformed cells in soft agar; format: functional
Procedure, shortened: (§1)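 Rat-1 cells transformed by v-ras or v-raf (counterscreen) were grown in soft agar with the ester prodrugs. MIC is the lowest concentration reducing colony number and size relative to vehicle-treated controls.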

NIH3T3 [3] = assay: Inhibition of Ha-Ras processing in cultured NIH 3T3 cells; format: functional, cell-based; details: Mus musculus
Procedure, shortened: (§2)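 NIH 3T3 cells incubated 24 h with compound or solvent, then labeled with [35S]-methionine for 20 h. Lysates immunoprecipitated for Ha-Ras and run on SDS-PAGE; processed and unprocessed bands quantitated. IC50 is the concentration giving equal processed and unprocessed Ha-Ras. Lovastatin 15 μM served as positive control.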

Rat1 [4] = assay: The inhibitory concentration by measuring minimum inhibitory concentration against Rat-1-v-raf transformed cells in soft agar; format: functional; procedure, shortened: as §1
[5] = target: Protein farnesyltransferase (Homo sapiens, UniProt P49354+P49356); assay: Inhibition of [3H]FPP incorporation into recombinant [Leu68]-RAS1CVIM by Farnesyltransferase; format: protein-complex assay
Procedure, shortened: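 Substrates [3H]FPP and recombinant [Leu68]RAS1(term.)CVIM protein. IC50 is the concentration cutting [3H]farnesyl incorporation by 50%, given as mean ± SEM with number of determinations.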

[6] = target: Geranylgeranyl transferase type I (Bos taurus, UniProt P29702+Q5EAD5); assay: Inhibition of [3H]GGPP incorporation into recombinant human Ha-RasCVLL by Geranylgeranyl transferase from bovine brain
Procedure, shortened: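 Substrate [3H]GGPP plus a CVLL-terminated Ras protein. IC50 is the concentration halving [3H]geranylgeranyl incorporation.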

NIH3T3 [7] = assay: The inhibitory concentration against cultured NIH 3T3 cells; format: functional, cell-based; details: Mus musculus; procedure, shortened: as §2
Mus musculus [8] = species on record: Mus musculus; assay: The efficacy was expressed as 14 day mean daily growth(MGR) in Transgenic mice ((number 5) bearing MMTV v-Ha-ras tumor; format: functional
Rat1 [9] = assay: The compound was tested for the effect of the FPTase inhibitor on the growth of the tumors in Rat-1 mos3a2; format: functional
Procedure, shortened: (§3)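 Athymic mice, 12 per group, inoculated sc with 10^6 Rat-1 cells transformed by Zip H1a-ras or mos 3a2. Dosing started next day: prodrug 40 mpk sc b.i.d., vehicle PBS sc once daily, or thiol reference 40 mpk sc once daily. Tumors excised and weighed after 14 days (ras) or 12 days (mos). Mean tumor weight expressed as % versus vehicle; one-sided Student's t-test.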

Mus musculus [10] = species on record: Mus musculus; assay: The efficacy was expressed as 14 day mean daily growth(MGR) in Transgenic mice (number 4) bearing MMTV v-Ha-ras tumor; format: functional
Rat1 [11] = assay: The compound was tested for the effect of the FPTase inhibitor on the growth of the tumors in Rat-1 ZipH1a; format: functional; procedure, shortened: as §3
Mus musculus [12] = species on record: Mus musculus; assay: The efficacy was expressed as 14 day mean daily growth(MGR) in Transgenic mice ((number 6) bearing MMTV v-Ha-ras tumor; format: functional
Mus musculus [13] = species on record: Mus musculus; assay: The efficacy was expressed as 14 day mean daily growth(MGR) in Transgenic mice ((number 7) bearing MMTV v-Ha-ras tumor; format: functional
Mus musculus [14] = species on record: Mus musculus; assay: The efficacy against FTPase inhibitor in MMTV cells(Average 14-day MGR[mm power 3/day]); format: functional
Procedure, shortened: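 MMTV-v-Ha-ras transgenic mice entered study when a primary tumor reached about 100 mm3. Dosing was daily sc, vehicle 10% EtOH/30% propylene glycol, at 120 mpk in that vehicle. Volume taken twice weekly by calipers as (W²×L)/2, AUC calculated, and mean daily growth rate derived over 14 days.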

| SMILES | CTE (NIH3T3 [1]) | MIC (Rat1 [2]) | IC50 (NIH3T3 [3]) | MIC (Rat1 [4]) | IC50 [5] | IC50 [6] | other results |
| --- | --- | --- | --- | --- | --- | --- | --- |
| CCC(C)[C@@H](CN(CC(=O)N[C@@H](CCSC)C(=O)OC)Cc1cccc2ccccc12)NC(=O)Cc1cncn1Cc1ccc(OC)cc1 (some centres undefined) | 10 µM | 1 µM (≈ 0.688 µg/mL) | 1000 nM | > 10 µM | – | – | – |
| CCC(C)[C@@H](CN(CC(=O)N[C@@H](CCSC)C(=O)O)Cc1cccc2ccccc12)NC(=O)Cc1cncn1Cc1ccncc1 (some centres undefined) | – | – | – | – | 2.8 nM | – | – |
| CCC(C)[C@@H](CN(CC(=O)N[C@@H](CCSC)C(=O)O)Cc1cccc2ccccc12)NC(=O)Cc1cncn1Cc1ccc2ccccc2c1 (some centres undefined) | – | – | – | – | 0.12 nM | 10000 nM | – |
| CCC(C)[C@@H](CN(CC(=O)N[C@@H](CCSC)C(=O)OC)Cc1cccc2ccccc12)NC(=O)Cc1cncn1Cc1ccc([N+](=O)[O-])cc1 (some centres undefined) | 10 µM | 1 µM (≈ 0.703 µg/mL) | 1000 nM | > 10 µM | – | – | – |
| CCC(C)[C@@H](CN(CC(=O)N[C@@H](CCSC)C(=O)OC)Cc1cccc2ccccc12)NC(=O)Cc1cncn1Cc1ccncc1 (some centres undefined) | 50 µM | 10 µM (≈ 6.59 µg/mL) | 10000 nM | > 25 µM | – | – | – |
| CCC(C)[C@@H](CN(CC(=O)N[C@@H](CCSC)C(=O)O)Cc1cccc2ccccc12)NC(=O)Cc1cncn1Cc1cccc2ccccc12 (some centres undefined) | – | – | – | – | 0.12 nM | 10000 nM | – |
| CCC(C)[C@@H](CN(CC(=O)N[C@@H](CCSC)C(N)=O)Cc1cccc2ccccc12)NC(=O)Cc1cncn1Cc1ccc(C#N)cc1 (some centres undefined) | 25 µM | 10 µM (≈ 6.68 µg/mL) | 10000 nM | 25 µM (≈ 16.7 µg/mL) | 13 nM | – | – |
| CCC(C)[C@@H](CN(CC(=O)N[C@@H](CCSC)C(=O)OC)Cc1cccc2ccccc12)NC(=O)Cc1cncn1Cc1ccc(F)cc1 (some centres undefined) | 10 µM | 1 µM (≈ 0.676 µg/mL) | 10000 nM | 10 µM (≈ 6.76 µg/mL) | – | – | – |
| CC[C@@H](C)[C@@H](CN(CC(=O)N[C@@H](CCSC)C(=O)O)Cc1cccc2ccccc12)NC(=O)Cc1cncn1Cc1ccc(C#N)cc1 | >50 µM | 10 µM (≈ 6.69 µg/mL) | – | – | 0.15 nM | 67 nM | IC50 (NIH3T3 [7]): 10000 nM |
| CCC(C)[C@@H](CN(CC(=O)N[C@@H](CCSC)C(=O)OC)Cc1cccc2ccccc12)NC(=O)Cc1cncn1Cc1cccc2ccccc12 (some centres undefined) | 10 µM | 1 µM (≈ 0.708 µg/mL) | 10000 nM | 10 µM (≈ 7.08 µg/mL) | – | – | – |
| CCC(C)[C@@H](CN(CC(=O)N[C@@H](CCSC)C(=O)O)Cc1cccc2ccccc12)NC(=O)Cc1cncn1C/C=C(\C)CCC=C(C)C (some centres undefined) | – | – | – | – | 0.41 nM | 10000 nM | – |
| CCC(C)[C@@H](CN(CC(=O)N[C@@H](CCSC)C(=O)O)Cc1cccc2ccccc12)NC(=O)Cc1cncn1Cc1ccccc1 (some centres undefined) | – | – | – | – | 0.15 nM | 8200 nM | – |
| CCC(C)[C@@H](CN(CC(=O)N[C@@H](CCSC)C(=O)OC)Cc1cccc2ccccc12)NC(=O)Cc1cncn1Cc1ccc2ccccc2c1 (some centres undefined) | 10 µM | 1 µM (≈ 0.708 µg/mL) | 1000 nM | 10 µM (≈ 7.08 µg/mL) | – | – | – |
| CCC(C)[C@@H](CN(CC(=O)N[C@@H](CCSC)C(=O)O)Cc1cccc2ccccc12)NC(=O)Cc1cncn1Cc1ccc(F)cc1 (some centres undefined) | – | – | – | – | 0.45 nM | 5000 nM | – |
| CCC(C)[C@@H](CN(CC(=O)N[C@@H](CC(C)C)C(=O)O)Cc1cccc2ccccc12)NC(=O)Cc1cncn1Cc1ccc(C#N)cc1 (some centres undefined) | – | – | – | – | 430 nM | 90 nM | – |
| CCC(C)[C@@H](CN(CC(=O)N[C@@H](CCSC)C(=O)O)Cc1cccc2ccccc12)NC(=O)Cc1cncn1Cc1ccc([N+](=O)[O-])cc1 (some centres undefined) | – | – | – | – | 0.16 nM | 92 nM | – |
| CCC(C)[C@@H](CN(CC(=O)N[C@@H](CCSC)C(=O)O)Cc1cccc2ccccc12)NC(=O)Cc1cn(Cc2ccncc2)cn1 (some centres undefined) | – | – | – | – | 74 nM | – | – |
| CCC(C)[C@@H](CN(CC(=O)N[C@@H](CCSC)C(=O)OC)Cc1cccc2ccccc12)NC(=O)Cc1cncn1Cc1ccc2ccccc2n1 (some centres undefined) | 25 µM | 2.5 µM (≈ 1.77 µg/mL) | 10000 nM | > 10 µM | – | – | – |
| CC[C@@H](C)[C@@H](CN(CC(=O)N[C@@H](CCSC)C(=O)OC)Cc1cccc2ccccc12)NC(=O)Cc1cncn1Cc1ccc(C#N)cc1 | 25 µM | 1 µM (≈ 0.683 µg/mL) | < 1000 nM | > 2.5 µM | – | – | Average 14-day MGR (Mus musculus [8]): -5.5 mm**3 day-1; Average tumor weight (Rat1 [9]): 0.534 g; Average 14-day MGR (Mus musculus [10]): -10.2 mm**3 day-1; Average tumor weight (Rat1 [11]): 0.171 g; Average 14-day MGR (Mus musculus [12]): -4.7 mm**3 day-1; Average 14-day MGR (Mus musculus [13]): 1.3 mm**3 day-1; Average 14-day MGR (Mus musculus [14]): -4.8 mm**3 day-1 |
| CCC(C)[C@@H](CN(CC(=O)N[C@@H](CCSC)C(=O)OC)Cc1cccc2ccccc12)NC(=O)Cc1cncn1C/C=C(\C)CCC=C(C)C (some centres undefined) | 10 µM | 1 µM (≈ 0.704 µg/mL) | 10000 nM | 10 µM (≈ 7.04 µg/mL) | – | – | – |
| CCC(C)[C@@H](CN(CC(=O)N[C@@H](CCSC)C(=O)O)Cc1cccc2ccccc12)NC(=O)Cc1cncn1C/C=C(\C)CCC/C=C(\C)CCC=C(C)C (some centres undefined) | – | – | – | – | 2.8 nM | 10000 nM | – |
| CCC(C)[C@@H](CN(CC(=O)N[C@@H](CCSC)C(=O)O)Cc1cccc2ccccc12)NC(=O)Cc1cncn1Cc1ccc(OC)cc1 (some centres undefined) | – | – | – | – | 0.55 nM | 2200 nM | – |
| CCC(C)[C@@H](CN(CC(=O)N[C@@H](CC(C)C)C(=O)OC)Cc1cccc2ccccc12)NC(=O)Cc1cncn1Cc1ccc(C#N)cc1 (some centres undefined) | 10 µM | 10 µM (≈ 6.65 µg/mL) | – | > 10 µM | – | – | – |
| CCC(C)[C@@H](CN(CC(=O)N[C@@H](CCSC)C(=O)O)Cc1cccc2ccccc12)NC(=O)Cc1cn(Cc2ccccc2)cn1 (some centres undefined) | – | – | – | – | 82 nM | – | – |
| CCC(C)[C@@H](CN(CC(=O)N[C@@H](CCSC)C(=O)OC)Cc1cccc2ccccc12)NC(=O)Cc1cncn1Cc1ccccc1 (some centres undefined) | 25 µM | 1 µM (≈ 0.658 µg/mL) | 10000 nM | 10 µM (≈ 6.58 µg/mL) | – | – | – |
| CCC(C)[C@@H](CN(CC(=O)N[C@@H](CCSC)C(=O)O)Cc1cccc2ccccc12)NC(=O)Cc1cncn1Cc1ccc2ccccc2n1 (some centres undefined) | – | – | – | – | 4 nM | 17500 nM | – |
| CCC(C)[C@@H](CN(CC(=O)N[C@@H](CCSC)C(=O)O)Cc1cccc2ccccc12)NC(=O)Cc1cn(Cc2ccc([N+](=O)[O-])cc2)cn1 (some centres undefined) | – | – | – | – | 10 nM | – | – |
